Data published in ChEMBL document CHEMBL2157980, “Discovery of SCH 900229, a Potent Presenilin 1 Selective γ-Secretase Inhibitor for the Treatment of Alzheimer's Disease” (ACS Med Chem Lett, 2012).

How the values were obtained:
Presenilin-1 [1] = target: T1, Presenilin-1 (Homo sapiens, UniProt P49768); test: Inhibition of PS1 gamma-secretase assessed as reduction of amyloid beta-40 production by membrane based assay
Summary of the method: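 Aβ40 production was measured in a membrane-based assay. IC50 was the average of at least two measurements, with standard deviation 20%.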

Presenilin-2 = Presenilin-2 (Homo sapiens, UniProt P49810); test: Inhibition of PS2 gamma-secretase expressed in HEK cells harboring Awe-Lon gene assessed as reduction of amyloid beta-42 production; format: cell-based, HEK293
Presenilin-2, sequence (P49810 1-297 limits assumed): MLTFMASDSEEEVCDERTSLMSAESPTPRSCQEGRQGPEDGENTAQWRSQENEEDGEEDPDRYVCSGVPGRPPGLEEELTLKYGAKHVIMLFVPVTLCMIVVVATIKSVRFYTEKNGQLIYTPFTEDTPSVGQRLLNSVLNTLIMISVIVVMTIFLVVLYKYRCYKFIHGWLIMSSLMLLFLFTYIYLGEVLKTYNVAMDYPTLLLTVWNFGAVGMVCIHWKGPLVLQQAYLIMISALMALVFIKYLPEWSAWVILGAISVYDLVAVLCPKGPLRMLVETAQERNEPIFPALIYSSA
Presenilin-2, sequence (P49810 298-448 limits assumed): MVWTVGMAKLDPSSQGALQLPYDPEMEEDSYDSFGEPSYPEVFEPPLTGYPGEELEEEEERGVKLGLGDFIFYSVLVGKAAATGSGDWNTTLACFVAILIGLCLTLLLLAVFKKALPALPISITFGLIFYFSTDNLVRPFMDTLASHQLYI

Mus musculus [2] = test: Antialzheimer activity in B6C3F1 mouse assessed as reduction of amyloid beta-40 level in plasma at 10 mg/kg, po after 3 hrs; format: functional; set-up: scale not given: the % may be the effect or the level left
Summary of the method: (§1)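 B6C3F1 mice were dosed orally at 10 or 30 mg/kg. Aβ40 in plasma and cortex was measured 3 h after dosing and expressed as % change, with lowering shown as negative.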

Presenilin-1 [3] = target: T1, Presenilin-1; test: Inhibition of PS1 gamma-secretase expressed in HEK cells harboring Awe-Lon gene assessed as reduction of amyloid beta-40 production; format: cell-based, HEK293
Summary of the method: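 Cell-based Aβ40 production assay in HEK293 cells carrying APP Awe-Lon. IC50 was the average of at least two determinations, with standard deviation 20%.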

Mus musculus [4] = test: Antialzheimer activity in B6C3F1 mouse assessed as reduction of amyloid beta-40 level in cortex at 10 mg/kg, po after 3 hrs; format: functional; set-up: scale not given: the % may be the effect or the level left; summary of the method: as §1
Mus musculus [5] = test: Antialzheimer activity in transgenic CRND8 mouse assessed as decrease of amyloid beta-40 level in plasma at 30 mg/kg, po after 3 hrs; format: functional; set-up: scale not given: the % may be the effect or the level left
Summary of the method: (§2)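 CRND8 mice were dosed orally at 30 mg/kg. Aβ40 in plasma and cortex was measured 3 h post-dose and reported as % change, negative for lowering and positive for increase.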

Mus musculus [6] = test: Antialzheimer activity in transgenic CRND8 mouse assessed as decrease of amyloid beta-40 level in cortex at 30 mg/kg, po after 3 hrs; format: functional; set-up: scale not given: the % may be the effect or the level left; summary of the method: as §2
Mus musculus [7] = test: Antialzheimer activity in B6C3F1 mouse assessed as reduction of amyloid beta-40 level in cortex at 30 mg/kg, po after 3 hrs; format: functional; set-up: scale not given: the % may be the effect or the level left; summary of the method: as §1
[8] = Selectivity ratio of IC50 for PS2 gamma-secretase to IC50 for PS1 gamma-secretase
Summary of the method: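 Inhibitors were tested against reconstituted γ-secretase complexes containing PS1 or PS2. The result is expressed as the PS2/PS1 ratio of IC50 values.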

Mus musculus [9] = test: Antialzheimer activity in B6C3F1 mouse assessed as reduction of amyloid beta-40 level in plasma at 30 mg/kg, po after 3 hrs; format: functional; set-up: scale not given: the % may be the effect or the level left; summary of the method: as §1

Structure (SMILES) | IC50 (Presenilin-1 [1]) [nM] | IC50 (Presenilin-2) [nM] | Activity (Mus musculus [2]) [%] | IC50 (Presenilin-1 [3]) [nM] | Activity (Mus musculus [4]) [%] | Activity (Mus musculus [5]) [%] | Activity (Mus musculus [6]) [%] | Activity (Mus musculus [7]) [%] | Ratio IC50 [8] | Activity (Mus musculus [9]) [%]
CS(=O)(=O)CC[C@H]1OCC[C@]2(S(=O)(=O)c3ccc(Cl)cc3)c3c(F)ccc(F)c3OC[C@H]12 | 377 | – | – | – | – | – | – | – | – | –
CC(C)S(=O)(=O)CC[C@@H]1OCC[C@@]2(S(=O)(=O)c3ccc(Cl)cc3)c3c(F)ccc(F)c3OC[C@@H]12 | 6 | 3 | 2 | 8 | 58 | – | – | – | – | –
O=S(=O)(c1ccc(Cl)cc1)[C@@]12CCO[C@@H](CCO)[C@@H]1COc1c(F)ccc(F)c12 | 20 | 8 | – | 18 | – | – | – | – | – | –
CC(C)S(=O)(=O)CC[C@@H]1OCC[C@@]2(S(=O)(=O)c3ccc(Cl)cc3)c3c(F)ccc(F)c3OC[C@@H]12 (racemic) | 24 | 10 | – | 26 | – | 20 | 57 | – | – | –
CCS(=O)(=O)CC[C@@H]1OCC[C@@]2(S(=O)(=O)c3ccc(Cl)cc3)c3c(F)ccc(F)c3OC[C@@H]12 | 3 | 2 | – | 5 | – | – | – | 79 | 26 | 60
CNC(=O)OCC[C@@H]1OCC[C@@]2(S(=O)(=O)c3ccc(Cl)cc3)c3c(F)ccc(F)c3OC[C@@H]12 (racemic) | 8 | 6 | – | 8 | – | – | – | – | 3 | –
